NF-kB neuron act: raises NF-kB expression in human neuronal cells. NF-kB reporter expression; active compounds read high. fold change at 12.5 µM. 1.6% of 190,000 active. AID 1239; in the data active means fold change above about 3.3
STAT1 inh: inhibitors of IFN-gamma induced STAT1 signaling. NIH 3T3 STAT1-luciferase reporter, luminescence. 0.35% of 200,000 active. inhibition, % at 5.5 µM;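 active means inhibition above a set limit, the mean inhibition across all tested compounds plus 3 SD, cut at about 34% in these data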;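 further: 0% = IFN-gamma with DMSO and 100% = IFN-gamma with 300 µM nifuroxazide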
STAT3 activator: activators of IL-6 induced STAT3 signaling; U3A cells, IL-6 STAT3-luciferase reporter, luminescence; 100% = signal with IL-6 EC80 alone; activation (% of control), % at 5.6 µM; 0.91% of 190,000 active; AID 871;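 active means activation above the screen-wide mean of compound activation plus 3 SD, cut at about 130% in these data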;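 further: 0% = background luminescence of wells with medium and substrate only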
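Test system: human U3A cells carrying STAT3-luciferase construct; control set: IL-6-only wells as 100% reference; timing: compound pre-incubation 1 h before IL-6, then 6 h stimulation at 37 °C; also added: IL-6 stimulus at 33 ng/mL final; evaluation: % activation versus median of IL-6-stimulated wells; detection: reporter luminescence signal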
STAT1 act: STAT1 signaling activation | NIH 3T3 STAT1-luciferase reporter, IFN-gamma, luminescence; 100% = IFN-gamma alone, no compound | activation (% of control), % at 5.5 µM | 2.6% of 200,000 active | AID 932;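 active means activation above the screen-wide mean activation plus 3 SD, cut at about 130% in these data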;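 further: raw ratio to IFN-gamma control signal so 100% means no change and 0% no light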
STAT3 inh: inhibitors of IL-6 induced STAT3 signaling | U3A cells, IL-6 STAT3-luciferase reporter, luminescence; host cell line lacks STAT1 | inhibition, % at 5.5 µM | 0.89% of 190,000 active | AID 862;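 active means inhibition above the mean inhibition across all screened compounds plus 3 SD, cut at about 44% in these data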;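 further: 0% = DMSO only wells and 100% = 100 µM nifuroxazide control wells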
APP 5'UTR act: APP 5'UTR luciferase reporter activation; SH-SY5Y APP 5'UTR luciferase reporter, luminescence; zero percent = DMSO vehicle wells; activation, % at 2 µM; 1% of 190,000 active;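 active means activation above a set limit, based on mean plus 3 SD of controls, cut at about 140% in these data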
* = called active by the depositor. Sampled rows, rich in hits. Any-hit rate of the full collection: about 4.9%.

How did O=Cc1c(Sc2ccccc2)nc2ccccn2c1=O do in these assays?
NF-kB neuron act: 4.2*; STAT1 inh: 5; STAT3 activator: 96; STAT1 act: 95; STAT3 inh: 11; APP 5'UTR act: -6

What do the screens show for `CC1N(C)c2cc(NC(=O)c3ccco3)ccc2C1(C)C` (configuration not stated)?
NF-kB neuron act: 0.27; STAT1 inh: -47; STAT3 activator: 109; STAT1 act: 143*; STAT3 inh: -5; APP 5'UTR act: 113

Results for COc1ccc2c(c1)c(C(=O)N/N=C/c1ccc(O)c(O)c1)c(C)n2C ?
NF-kB neuron act: 0.97; STAT1 inh: 2; STAT3 activator: 101; STAT1 act: 98; STAT3 inh: -4; APP 5'UTR act: 8

Results for COc1cccc(C(C(=O)NC2CCCC2)N(C(=O)c2ccco2)c2ccc(-n3cnnn3)c(C)c2)c1OC (configuration not stated) ?
NF-kB neuron act: 0.91; STAT1 inh: -9; STAT3 activator: 112; STAT1 act: 106; STAT3 inh: -8; APP 5'UTR act: -19

Results for O=C(Nc1ccc2c(c1)nc1n2CCSC1)c1ccccc1 ?
NF-kB neuron act: 3.3*; STAT1 inh: -18; STAT3 activator: 69; STAT1 act: 116; STAT3 inh: 42; APP 5'UTR act: 120

What do the screens show for `CCOC(=O)C1=C(c2ccccc2)ON(C)C1c1ccccc1` (configuration not stated)?
NF-kB neuron act: 1.1; STAT1 inh: -1; STAT3 activator: 98; STAT1 act: 101; STAT3 inh: 0; APP 5'UTR act: -1

How did COc1nc(-c2ccccc2)nnc1-c1ccccc1 do in these assays?
NF-kB neuron act: 6.2*; STAT1 inh: -61; STAT3 activator: 153*; STAT1 act: 156*; STAT3 inh: -62; APP 5'UTR act: 180*

Results for C/C(=N\Nc1nc(-c2ccccc2)cs1)c1cccs1 ?
NF-kB neuron act: 0.64; STAT1 inh: -51; STAT3 activator: 121; STAT1 act: 145*; STAT3 inh: -25; APP 5'UTR act: 116

How did CC(C)c1ccc(NC(=O)c2n[nH]c(=O)c3ccccc23)cc1 do in these assays?
NF-kB neuron act: 1.2; STAT1 inh: -36; STAT3 activator: 96; STAT1 act: 133*; STAT3 inh: 8; APP 5'UTR act: 66

Results for O=C(NCc1ccccn1)Nc1cccc(Cl)c1 ?
NF-kB neuron act: 3.7*; STAT1 inh: -34; STAT3 activator: 115; STAT1 act: 133*; STAT3 inh: -11; APP 5'UTR act: 72

How did CN(C)C(=O)CSc1cccc2cccnc12 do in these assays?
NF-kB neuron act: 5.1*; STAT1 inh: -5; STAT3 activator: 96; STAT1 act: 105; STAT3 inh: 4; APP 5'UTR act: -11

What do the screens show for `CC(=O)c1cccc(NC(=O)Nc2cccnc2)c1`?
NF-kB neuron act: 0.88; STAT1 inh: 17; STAT3 activator: 89; STAT1 act: 85; STAT3 inh: 14; APP 5'UTR act: -19

Results for COc1ccc([N+](=O)[O-])cc1NC(=O)Nc1ccccc1 ?
NF-kB neuron act: 1.3; STAT1 inh: 10; STAT3 activator: 87; STAT1 act: 91; STAT3 inh: 17; APP 5'UTR act: -20

What do the screens show for `NC(=S)n1[nH]c(-c2ccccc2)c(N=Nc2ccccc2C(=O)N2CCOCC2)c1=O`?
NF-kB neuron act: 0.93; STAT1 inh: -6; STAT3 activator: 104; STAT1 act: 104; STAT3 inh: -1; APP 5'UTR act: -20

What do the screens show for `CN(C)S(=O)(=O)Oc1cccc(C(=O)Nc2ccccc2Cl)c1`?
NF-kB neuron act: 1.9; STAT1 inh: -19; STAT3 activator: 95; STAT1 act: 118; STAT3 inh: 6; APP 5'UTR act: 39

Results for O=[N+]([O-])c1cccc(-c2ccc(C(=S)N3CCOCC3)o2)c1 ?
NF-kB neuron act: 4.8*; STAT1 inh: -45; STAT3 activator: 112; STAT1 act: 143*; STAT3 inh: -11; APP 5'UTR act: 162*

Results for O=C(Nc1ccccc1)c1cc2n(n1)C(C(F)(F)F)CC(C1CC1)N2 (configuration not stated) ?
NF-kB neuron act: 2.3; STAT1 inh: -48; STAT3 activator: 106; STAT1 act: 142*; STAT3 inh: -4; APP 5'UTR act: 86

Bioassay records (PubChem BioAssay)
